Measurements from ChEMBL document CHEMBL4715691, “Synthesis of Triphenylethylene Bisphenols as Aromatase Inhibitors That Also Modulate Estrogen Receptors” (J Med Chem, 2016).

Key:
[1] = molecular target: T1, Estrogen receptor (Homo sapiens) (UniProt P03372); test: Displacement of ES2 from recombinant human ER-alpha at 100 uM incubated for 2 hrs by fluorescence based assay relative to control
T1 sequence (whole entry): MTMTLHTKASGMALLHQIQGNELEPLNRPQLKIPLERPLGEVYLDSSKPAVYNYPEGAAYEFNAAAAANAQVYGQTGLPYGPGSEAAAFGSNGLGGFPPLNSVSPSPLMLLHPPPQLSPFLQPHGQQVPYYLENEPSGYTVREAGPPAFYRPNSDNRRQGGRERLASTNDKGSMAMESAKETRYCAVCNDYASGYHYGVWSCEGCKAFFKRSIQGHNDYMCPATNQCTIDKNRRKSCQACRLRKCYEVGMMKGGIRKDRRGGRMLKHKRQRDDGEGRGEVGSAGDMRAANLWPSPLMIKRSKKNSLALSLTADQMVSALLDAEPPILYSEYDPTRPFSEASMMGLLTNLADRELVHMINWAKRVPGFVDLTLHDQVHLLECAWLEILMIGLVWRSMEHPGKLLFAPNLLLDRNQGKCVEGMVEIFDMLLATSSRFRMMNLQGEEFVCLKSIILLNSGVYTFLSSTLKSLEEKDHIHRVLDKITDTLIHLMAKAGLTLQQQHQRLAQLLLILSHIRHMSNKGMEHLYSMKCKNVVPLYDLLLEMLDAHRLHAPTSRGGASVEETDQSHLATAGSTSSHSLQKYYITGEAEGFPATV
Method in brief: (§1)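 Fluorescence polarization competition: test compound at 100 μM, 9 nM ES2 with 30 nM recombinant human ER-α in ES2 screening buffer (100 mM potassium phosphate, 100 µg/mL BGG, 0.02% NaN₃). Incubated 2 h protected from light, ex/em 485/530. Percent of remaining polarization versus vehicle control. Means of at least three experiments.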

MCF7 [2] = test: Selective estrogen receptor modulator activity in human MCF7 cells assessed as E2-induced progesterone receptor mRNA expression level at 1 uM incubated for 24 hrs by real time PCR analysis (reference value: 100%); type: cell-based; conditions: filed as modulator
Method in brief: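 MCF-7 cells grown in MEM with 10% FBS, then held 72 h in charcoal-stripped FBS. […] Genomic DNA removed, RNA extracted, PGR mRNA measured by real-time PCR (40 cycles) from Ct values.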

[3] = molecular target: Estrogen receptor beta (Homo sapiens) (UniProt Q92731); test: Displacement of ES2 from recombinant human ER-beta at 100 uM incubated for 2 hrs by fluorescence based assay relative to control
Method in brief: as §1, with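 “with 20” for “with 30”, “human ER-β” for “human ER-α”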

MCF7 [4] = test: Antagonist activity at estrogen receptor in human MCF7 cells assessed as E2-induced progesterone receptor mRNA expression level at 1 uM incubated for 24 hrs by real time PCR analysis (reference value: 100%); type: cell-based; set-up: scale not given: the % may be the effect or the level left; conditions: filed as antagonist
Method in brief: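 ER-positive MCF-7 cells grown in MEM with 10% FBS, 37 °C, 5% CO2, then preconditioned 72 h in charcoal-stripped FBS. […] RNA extracted after genomic DNA removal; PGR mRNA quantified by real-time PCR from threshold cycle, 40 cycles.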

Chain of Estrogen receptor beta (Homo sapiens) (Q92731 whole entry): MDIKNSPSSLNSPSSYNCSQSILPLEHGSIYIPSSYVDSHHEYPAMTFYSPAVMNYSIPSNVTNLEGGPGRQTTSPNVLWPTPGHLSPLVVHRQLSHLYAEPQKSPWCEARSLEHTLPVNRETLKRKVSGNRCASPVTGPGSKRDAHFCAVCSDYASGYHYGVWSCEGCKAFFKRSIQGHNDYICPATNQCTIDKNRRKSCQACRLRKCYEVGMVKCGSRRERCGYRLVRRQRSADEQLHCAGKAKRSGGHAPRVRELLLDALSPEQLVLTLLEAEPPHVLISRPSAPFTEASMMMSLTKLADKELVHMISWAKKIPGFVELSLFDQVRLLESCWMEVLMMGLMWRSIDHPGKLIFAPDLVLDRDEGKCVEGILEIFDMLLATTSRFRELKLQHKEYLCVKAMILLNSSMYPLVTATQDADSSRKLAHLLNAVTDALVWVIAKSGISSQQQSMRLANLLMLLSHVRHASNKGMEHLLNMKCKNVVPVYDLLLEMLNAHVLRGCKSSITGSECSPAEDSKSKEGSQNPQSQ

SMILES | inhibition ([1]; filed as modulator) | Activity (MCF7 [2]) | inhibition ([3]; filed as modulator) | inhibition [1] | inhibition [3] | Activity (MCF7 [4])
Nc1ccc(C(Cn2ccnc2)=C(c2ccc(O)cc2)c2ccc(O)cc2)cc1 | > 90% | 26% | > 90% |  |  | 
N#CCC(=C(c1ccc(O)cc1)c1ccc(O)cc1)c1ccc(N)cc1 |  |  |  | 0% | 0% | 
Oc1ccc(C(=C(Cn2cncn2)c2ccc(O)c(F)c2)c2ccc(O)cc2)cc1 |  |  |  | 2% | 0% | 
Oc1ccc(C(=C(Cn2ccnc2)c2ccccc2)c2ccc(O)cc2)cc1 | > 90% | 26% | > 90% |  |  | 
Oc1ccc(C(=C(Cn2cnnc2)c2ccc(O)c(F)c2)c2ccc(O)cc2)cc1 |  |  |  | 0% | 0% | 
Nc1ccc(C(Cn2cncn2)=C(c2ccc(O)cc2)c2ccc(O)cc2)cc1 |  |  |  | 0% | 2% | 
Oc1ccc(C(=C(Cn2cncn2)c2ccccc2)c2ccc(O)cc2)cc1 |  |  |  | 12% | 33% | 
Nc1ccc(C(Cn2cnnc2)=C(c2ccc(O)cc2)c2ccc(O)cc2)cc1 |  |  |  | 13% | 36% | 
N#CCC(=C(c1ccc(O)cc1)c1ccc(O)cc1)c1ccc(O)c(F)c1 |  |  |  | 0% | 0% | 
Oc1ccc(C(Cn2cnnc2)=C(c2ccc(O)cc2)c2ccc(O)cc2)cc1 | > 90% |  | > 90% |  |  | 
Oc1ccc(C(=C(Cn2ccnc2)c2cccc(O)c2)c2ccc(O)cc2)cc1 |  |  |  | 0% | 29% | 
Oc1ccc(C(Cn2cncn2)=C(c2ccc(O)cc2)c2ccc(O)cc2)cc1 | 45% |  | 40% |  |  | 
CC/C(=C(\c1ccc(O)cc1)c1ccc(OCCN(C)C)cc1)c1ccccc1 |  |  |  |  |  | 10%
Nc1cccc(C(Cn2ccnc2)=C(c2ccc(O)cc2)c2ccc(O)cc2)c1 | 60% |  | 71% |  |  | 
Oc1ccc(C(=C(Cn2ccnc2)c2ccc(O)c(F)c2)c2ccc(O)cc2)cc1 | > 90% | 26% | > 90% |  |  | 
CCC(=C(c1ccc(O)cc1)c1ccc(O)cc1)c1ccccc1 | 80% |  | > 90% |  |  | 
CCC(=C(c1ccc(O)cc1)c1ccc(OCCN)cc1)c1ccccc1 |  |  |  |  |  | 33%
Oc1ccc(C(Cn2ccnc2)=C(c2ccc(O)cc2)c2ccc(O)cc2)cc1 | > 90% | 26% | > 90% |  |  | 
N#CCC(=C(c1ccc(O)cc1)c1ccc(O)cc1)c1ccccc1 | 56% |  | 49% |  |  | 
N#CCC(=C(c1ccc(O)cc1)c1ccc(O)cc1)c1ccc(O)cc1 |  |  |  | 0% | 3% | 
